Assay [1] has as its system MDA-MB-231. The assay can be described thus: Cytotoxicity against hormone-independent human MDA-MB-231 cells assessed as growth inhibition by MTS assay. The format is functional, cell-based. An outline of the steps: (§1)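 Cells seeded at 2,500 per well and exposed to a range of compound concentrations. Read-out is the MTS assay […]. IC50 is the mean of 3 independent experiments, each run in triplicate.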
(Tetrazolium assays rely on reduction of a dye to a coloured formazan, in cell work by metabolically active cells.)

The subject of assay [2] is PC-3. The assay can be described thus: Cytotoxicity against hormone-independent human PC3 cells assessed as growth inhibition by MTS assay. The format is functional, cell-based. The procedure, abridged: as §1
Assay [3] addresses Tubulin (Sus scrofa, UniProt P02554+P02550). The assay can be described thus: Inhibition of porcine brain tubulin polymerization.

Where only a bound is given, the exact number is not on record here.

Take `COc1ccc2c(c1)oc(=O)n2Cc1cc(OC)c(OC)c(OC)c1`: the IC50 was 4520 nM in assay [1], 4490 nM in assay [2] and above 40000 nM in assay [3].

`COc1ccc2c(c1)C(=O)C(=O)N2Cc1cc(OC)c(OC)c(OC)c1`: the values for the IC50 in assay [1], in assay [2] and in assay [3] were 935 nM, 318 nM and “ND(Insoluble)”, respectively.

With `COc1ccc2c(c1)n(C)c(=O)n2Cc1cc(OC)c(OC)c(OC)c1`, the IC50 was 3030 nM in assay [1], 555 nM in assay [2] and above 40000 nM in assay [3].

As for `COc1ccc2c(c1)[nH]c(=O)n2C(=O)c1cc(OC)c(OC)c(OC)c1`, the IC50 in assay [1] stood at 108 nM; in assay [2] it was 126 nM; in assay [3], 19140 nM.

As for `COc1ccc2c(c1)oc(=O)n2C(=O)c1cc(OC)c(OC)c(OC)c1`, the IC50 in assay [1] and in assay [2] was above 20000 nM throughout.

As to `COc1ccc2c(c1)NC(=O)/C2=C/c1cc(OC)c(OC)c(OC)c1`, in assay [1], the IC50 stood at 0.88 nM.

`COc1ccc2c(c1)[nH]c(=O)n2Cc1cc(OC)c(OC)c(OC)c1`: the IC50 was 52.8 nM in assay [1], 44.2 nM in assay [2] and 16400 nM in assay [3].

As to `COc1ccc2c(c1)CC(=O)N2Cc1cc(OC)c(OC)c(OC)c1`, the IC50 in assay [1] came to 193 nM; in assay [2], 165 nM; in assay [3] it was 31200 nM.

One may read the IC50 as the concentration that inhibits the measured activity by half.

The values are drawn from ChEMBL document CHEMBL2401665, “Design, synthesis and biological studies of novel tubulin inhibitors” (Bioorg Med Chem Lett, 2013).
